Data: ChEMBL document CHEMBL4251567 (Eur J Med Chem, 2018)

Columns and labels:
[1] = target: Histone deacetylase 1 (Homo sapiens) (UniProt Q13547); assay: Inhibition of HDAC1 in human HeLa-S3 cell lysates assessed as remaining activity at 8 x 10^-6 M preincubated for 15 mins followed by HDAC-Glo substrate addition measured after 30 to 40 mins by […] relative to control
[2] = target: Histone deacetylase 3 (Homo sapiens) (UniProt O15379); assay: Inhibition of HDAC3 in human HeLa-S3 cell lysates assessed as remaining activity at 1 x 10^-6 M preincubated for 15 mins followed by HDAC-Glo substrate addition measured after 30 to 40 mins by […] relative to control
Sequence of Histone deacetylase 3 (Homo sapiens) (O15379 whole entry): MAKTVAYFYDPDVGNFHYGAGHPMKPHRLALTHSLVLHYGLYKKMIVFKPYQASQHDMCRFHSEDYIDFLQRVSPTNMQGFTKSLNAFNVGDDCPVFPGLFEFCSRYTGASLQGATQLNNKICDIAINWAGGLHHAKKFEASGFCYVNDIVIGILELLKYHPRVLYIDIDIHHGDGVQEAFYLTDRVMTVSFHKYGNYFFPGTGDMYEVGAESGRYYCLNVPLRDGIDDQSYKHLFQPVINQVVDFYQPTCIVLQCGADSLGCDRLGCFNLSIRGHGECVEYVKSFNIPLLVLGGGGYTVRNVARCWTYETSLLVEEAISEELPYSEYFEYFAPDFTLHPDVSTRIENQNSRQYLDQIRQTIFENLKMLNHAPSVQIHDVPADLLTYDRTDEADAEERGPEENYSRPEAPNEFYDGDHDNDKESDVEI
Method in brief: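 Antibody-capture (ELISA-type) assay: HDAC antibody coated in carbonate/bicarbonate buffer pH 9.4, wells blocked with 5% milk in TBST. HeLa-S3 lysate added at 1 mg/mL for HDAC3, 1 h at 4 °C, then washed. Inhibitor in DMSO preincubated 15 min at RT in HDAC-Glo buffer. HDAC-Glo reagent added, luminescence read after 30-40 min. Concentrations are final. Background = no-antibody well; activity given as % of DMSO control.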

[3] = target: Histone deacetylase 2 (Homo sapiens) (UniProt Q92769); assay: Inhibition of HDAC2 in human HeLa-S3 cell lysates assessed as remaining activity at 2 x 10^-6 M preincubated for 15 mins followed by HDAC-Glo substrate addition measured after 30 to 40 mins by fluorimetric method relative to control
Sequence of Histone deacetylase 2 (Homo sapiens) (Q92769 whole entry, canonical isoform): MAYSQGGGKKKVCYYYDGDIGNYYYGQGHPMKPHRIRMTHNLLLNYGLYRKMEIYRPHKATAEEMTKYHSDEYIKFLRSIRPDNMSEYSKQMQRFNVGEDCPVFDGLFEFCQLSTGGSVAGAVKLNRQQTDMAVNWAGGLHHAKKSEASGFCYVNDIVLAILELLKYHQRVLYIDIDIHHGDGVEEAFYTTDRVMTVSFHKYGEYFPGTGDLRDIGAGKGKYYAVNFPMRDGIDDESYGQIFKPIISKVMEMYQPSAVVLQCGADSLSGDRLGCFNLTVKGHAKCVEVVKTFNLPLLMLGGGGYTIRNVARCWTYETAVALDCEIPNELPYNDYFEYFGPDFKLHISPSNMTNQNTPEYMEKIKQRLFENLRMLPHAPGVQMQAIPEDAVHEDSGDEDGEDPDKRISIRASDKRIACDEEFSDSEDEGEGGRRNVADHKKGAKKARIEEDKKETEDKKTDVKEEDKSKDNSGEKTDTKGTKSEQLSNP
Method in brief: (§1)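 Same antibody-capture format as the other class I isoforms. HeLa-S3 lysate added at 100 μg/mL for HDAC1 and HDAC2, 1 h at 4 °C, then washed. Inhibitor in DMSO preincubated 15 min at RT; HDAC-Glo reagent added and luminescence read after 30-40 min. Concentrations are final. Signal corrected against a well without antibody; activity expressed as % of DMSO control.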

[4] = target: Histone deacetylase 2 (Homo sapiens) (UniProt Q92769); assay: Inhibition of HDAC2 in human HeLa-S3 cell lysates assessed as remaining activity at 1.6 x 10^-5 M preincubated for 15 mins followed by HDAC-Glo substrate addition measured after 30 to 40 mins by […] relative to control; method in brief: as §1
[5] = target: Histone deacetylase 1 (Homo sapiens) (UniProt Q13547); assay: Inhibition of HDAC1 in human HeLa-S3 cell lysates assessed as remaining activity at 1 x 10^-6 M preincubated for 15 mins followed by HDAC-Glo substrate addition measured after 30 to 40 mins by fluorimetric method relative to control
Method in brief: (§2)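 HDAC1 was captured from HeLa-S3 lysate (100 μg/mL) onto wells precoated with anti-HDAC1 antibody (10 μg/mL, carbonate buffer pH 9.4) and milk-blocked, 1 h at 4 °C, then washed. Inhibitor in DMSO was added in HDAC-Glo buffer for 15 min at room temperature. HDAC-Glo reagent was added and luminescence read after 30-40 min. Concentrations are final. No-antibody background subtracted; % of DMSO control.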

[6] = target: Histone deacetylase 3 (Homo sapiens) (UniProt O15379); assay: Inhibition of HDAC3 in human HeLa-S3 cell lysates assessed as remaining activity at […] preincubated for 15 mins followed by HDAC-Glo substrate addition measured after 30 to 40 mins by […] relative to control
[7] = target: Histone deacetylase 1 (Homo sapiens) (UniProt Q13547); assay: Inhibition of HDAC1 in human HeLa-S3 cell lysates assessed as remaining activity at 4 x 10^-6 M preincubated for 15 mins followed by HDAC-Glo substrate addition measured after 30 to 40 mins by […] relative to control; method in brief: as §2
[8] = target: Histone deacetylase 1 (Homo sapiens) (UniProt Q13547); assay: Inhibition of HDAC1 in human HeLa-S3 cell lysates assessed as remaining activity at 1.6 x 10^-5 M preincubated for 15 mins followed by HDAC-Glo substrate addition measured after 30 to 40 mins by […] relative to control; method in brief: as §2
[9] = target: T1, Histone deacetylase 8 (Homo sapiens) (UniProt Q9BY41); assay: Inhibition of human recombinant full-length C-terminal His-tagged HDAC8 expressed in baculovirus infected Sf9 insect cell assessed as remaining activity at 8 x 10^-7 M preincubated for 15 mins followed by HDAC-Glo substrate addition measured after 30 mins by fluorimetric method rel;ative to control
T1 sequence (whole entry): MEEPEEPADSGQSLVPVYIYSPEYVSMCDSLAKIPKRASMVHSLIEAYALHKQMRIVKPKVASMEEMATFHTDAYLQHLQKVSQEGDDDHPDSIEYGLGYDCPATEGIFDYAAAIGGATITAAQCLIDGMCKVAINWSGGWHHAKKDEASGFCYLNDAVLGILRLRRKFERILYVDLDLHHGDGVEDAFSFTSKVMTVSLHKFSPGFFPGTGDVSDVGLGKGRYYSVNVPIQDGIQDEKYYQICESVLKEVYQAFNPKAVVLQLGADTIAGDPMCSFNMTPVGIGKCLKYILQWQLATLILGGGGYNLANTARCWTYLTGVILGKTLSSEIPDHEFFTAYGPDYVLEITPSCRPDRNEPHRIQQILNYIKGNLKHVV
Method in brief: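 Recombinant HDAC8 (75 ng) preincubated 15 min at RT with inhibitor in DMSO in HDAC-Glo buffer. HDAC-Glo reagent added and luminescence read 30 min later. Background taken from a reaction without enzyme; activity as % of DMSO control.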

Sequence of Histone deacetylase 1 (Homo sapiens) (Q13547 whole entry): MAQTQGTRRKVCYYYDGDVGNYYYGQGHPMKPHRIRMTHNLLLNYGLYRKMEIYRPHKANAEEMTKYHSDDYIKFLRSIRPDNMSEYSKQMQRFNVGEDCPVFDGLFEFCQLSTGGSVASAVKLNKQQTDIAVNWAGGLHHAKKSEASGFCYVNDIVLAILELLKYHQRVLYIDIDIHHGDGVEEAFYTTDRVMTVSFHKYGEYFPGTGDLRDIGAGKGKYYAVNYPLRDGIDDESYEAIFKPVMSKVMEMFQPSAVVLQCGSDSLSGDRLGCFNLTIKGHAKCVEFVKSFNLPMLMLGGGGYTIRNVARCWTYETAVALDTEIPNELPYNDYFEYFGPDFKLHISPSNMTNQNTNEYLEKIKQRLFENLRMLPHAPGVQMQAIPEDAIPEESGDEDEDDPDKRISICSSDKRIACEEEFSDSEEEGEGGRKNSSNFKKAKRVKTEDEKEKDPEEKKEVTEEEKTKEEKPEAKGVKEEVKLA

Row | Activity [1] | Activity [2] | Activity [3] | Activity [4] | Activity [5] | Activity [6] | Activity [7] | Activity [8] | Activity [9] | SMILES
1 | 32% | 83% | 69% | 23% | 81% | 71% | 58% | 19% |  | CCC(CCCC(=O)Nc1ccccc1)CCC(=O)NO (centres undefined)
2 |  |  |  |  |  |  |  |  | 19% | O=C(CC[C@H](CCCC(=O)Nc1ccccc1)Cc1ccccc1)NO
